An excerpt weighted towards active compounds, which were near 5.4% of everything screened.
aSyn UTR inh – MLPCN primary screen, SNCA 5' untranslated region; alpha-synuclein 5'UTR reporter, inhibitor activity; inhibition, % (tested at 7.5 µM); 0.82% of 300,000 active; in the data active = inhibition above about 60%;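 also: H4 neuroglioblastoma cells stably carrying SNCA 5'UTR luciferase fusion; 0% = DMSO wells and 100% = positive control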
CSC inhib – cancer stem cell inhibition; 1.1% of 300,000 active; inhibition, % at 7.5 µM; cancer stem cell-like cells viability, luminescence; AID 2717; in the data active = inhibition above about 75%; tested in HMLE shEcad cells
SKKanGAS inh – blocks kanamycin growth of S. pyogenes SKKanGAS strain. BacTiter-Glo, 6 h. inhibition, % at 7.5 µM. 1.3% of 300,000 active;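 active = mean replicate score, as percent of positive control median, at least 50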;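 also: strain carries kanamycin resistance gene driven by streptokinase promoter and grows in 40 µg/ml kanamycin; loss of luminescence reflects streptokinase promoter inhibition or plain growth inhibition; 0% = median of DMSO wells and 100% = positive control at its reference dose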
T cruzi repl – blocks replication of Trypanosoma cruzi. AID 1885. inhibition, % (concentration not given with the values). T. cruzi beta-gal in NIH3T3, luminescence, 90 h. 1.4% of 300,000 active;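 active = mean inhibition across valid replicates above about 55%, limit read from the data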;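 also: signal also drops with host cell toxicity which is not excluded here; 0% = plate median of DMSO wells and 100% = zero luminescence signal; higher percent means less beta-gal luminescence so fewer parasites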
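System: Mouse NIH/3T3 fibroblasts infected with β-gal-expressing T. cruzi Tulahuen C4 | Quantity: NIH/3T3 cells, 5,000 per well | Reagent: 5000 reporter trypomastigotes per well | Dosing: Compound pinned at 50 nL/well, DMSO | Schedule: 3 h host attachment, then at least 90 h co-culture | Detection: GalScreen luminescence, 60 min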
Mdm2 MdmX PPI – human Mdm2/MdmX binding inhibition. O15151+Q00987. SaOS-2 split-luciferase Mdm2/MdmX complementation, luminescence. inhibition, % at 8 µM. 3% of 330,000 active. AID 485346;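 active = inhibition of at least 50% at 8 µM in the primary screen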
Target sequence (O15151 whole entry, looked up): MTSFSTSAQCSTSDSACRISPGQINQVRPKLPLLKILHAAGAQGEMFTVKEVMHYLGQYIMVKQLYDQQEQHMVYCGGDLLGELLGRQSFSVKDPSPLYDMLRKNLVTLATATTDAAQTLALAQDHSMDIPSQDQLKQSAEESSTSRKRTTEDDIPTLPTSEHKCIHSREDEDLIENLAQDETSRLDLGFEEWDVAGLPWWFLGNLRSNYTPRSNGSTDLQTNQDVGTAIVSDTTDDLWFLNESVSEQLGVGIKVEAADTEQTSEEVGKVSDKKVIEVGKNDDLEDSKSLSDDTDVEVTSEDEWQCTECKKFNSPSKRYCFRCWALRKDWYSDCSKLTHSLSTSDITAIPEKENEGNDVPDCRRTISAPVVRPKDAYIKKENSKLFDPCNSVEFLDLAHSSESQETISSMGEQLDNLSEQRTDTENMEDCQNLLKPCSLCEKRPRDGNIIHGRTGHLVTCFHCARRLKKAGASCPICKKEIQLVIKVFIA
Target sequence (Q00987 whole entry, looked up): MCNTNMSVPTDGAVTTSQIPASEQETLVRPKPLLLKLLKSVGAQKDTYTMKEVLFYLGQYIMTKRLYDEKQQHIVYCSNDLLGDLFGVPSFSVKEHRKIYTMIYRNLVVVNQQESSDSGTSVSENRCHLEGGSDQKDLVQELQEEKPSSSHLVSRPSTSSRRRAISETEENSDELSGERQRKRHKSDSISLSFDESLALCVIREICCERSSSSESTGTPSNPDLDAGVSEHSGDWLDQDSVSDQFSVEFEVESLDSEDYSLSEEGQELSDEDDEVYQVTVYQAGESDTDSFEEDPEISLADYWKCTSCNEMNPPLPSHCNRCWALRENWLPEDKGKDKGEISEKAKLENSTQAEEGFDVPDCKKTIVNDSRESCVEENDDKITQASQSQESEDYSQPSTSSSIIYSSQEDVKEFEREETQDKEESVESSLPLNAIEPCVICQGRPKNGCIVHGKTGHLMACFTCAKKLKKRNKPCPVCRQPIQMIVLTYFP
Mdm2 MdmX conf – confirmation of human Mdm2/MdmX interaction inhibitors; Mdm2-MdmX binding, luminescent assay; shares compounds with Mdm2 MdmX PPI; 55% of 10,000 active; inhibition, % at 8 µM; in the data active = inhibition above about 40%
FLuc counter – counter-screen for Mdm2/MdmX inhibitors: full-length luciferase; inhibition, % at 8 µM; shares compounds with Mdm2 MdmX PPI; SaOS-2 full-length luciferase counterscreen, luminescence; 77% of 6,200 active; AID 504607;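 active = mean inhibition at 8 µM reaching about 37%, which flags the compound as non-specific, limit read from the data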;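 also: p53-null SaOS-2 cells with luciferase driven by a doxycycline-inducible promoter; compound on cells about two nights before reading with doxycycline added after day one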
Active calls of the source: *; . = no result given.

SMILES	aSyn UTR inh	CSC inhib	SKKanGAS inh	T cruzi repl	Mdm2 MdmX PPI	Mdm2 MdmX conf	FLuc counter
COc1ccc(NC(=O)c2cc3c(=O)n(C)c4ccccc4c3n2C)cc1Cl	-72	30	15	-8	62*	26	.
COc1ccc(OC)c2c1C(=O)C(Cl)=C(Cl)C2=O	-89	96*	34	11	96*	100*	2
c1ccc(-c2csc(Nc3ncccn3)n2)cc1	-66	.	5	-18	-118	.	.
CCOc1ccc(C(=O)N/N=C(/C)C2C(=O)c3ccccc3C2=O)cc1	-27	3	21	-1	-4	.	.
CC(NC(=S)NC1CCCCC1)c1ccc(C(C)(C)C)cc1 (stereo unspecified)	-1	45	56*	42	67*	24	.
C=CCN(CC=C)S(=O)(=O)c1ccc2nc(NC(=O)C(C)C)sc2c1	.	66	.	.	59*	60*	52*
CCC(C)c1ccc(NC(=S)NC2CCN(Cc3ccccc3)CC2)cc1 (stereo unspecified)	20	36	-8	24	76*	29	.
COc1cccc(C(=O)Oc2c(CN3CCOCC3)cc(Cl)c3cccnc23)c1	89*	-8	8	34	54*	56*	49*
COc1cc(/C=C/C(=O)c2cccc([N+](=O)[O-])c2)cc(OC)c1OC	-62	9	-13	-1	52*	22	.
COC(=O)[C@]1(Cc2ccccc2)N[C@H](c2ccc(-c3ccccc3)cc2)[C@@H]2C(=O)N(C)C(=O)[C@@H]21	36	26	2	7	30	.	.
NC1=NC2CS(=O)(=O)CC2S1 (stereo unspecified)	11	-2	0	1	-19	.	.
O=C(Nc1ccccc1)Nc1nnc(Cc2ccc([N+](=O)[O-])cc2)s1	11	11	-6	11	66*	13	.
CCOC(=O)C1CCCN(C(=O)Cn2c(=O)c3cccn3c3cccnc32)C1 (stereo unspecified)	-2	-6	-8	3	-4	.	.
CC(C)(C)c1ccc(C(=O)NC2CCN(Cc3ccccc3)CC2)cc1	-13	19	-3	53	-7	.	.
CCCN1C(=O)C(=O)c2cc(C)ccc21	.	.	.	.	60*	7	.
C/C(=N/NC(=O)CCC(=O)Nc1ccc(Br)cc1)c1ccc(Br)cc1	13	-2	1	-16	51*	7	.
O=C1/C(=N\S(=O)(=O)c2cccs2)C([n+]2ccc(CCCc3ccccc3)cc2)=C([O-])c2ccccc21	91*	93*	110*	28	83*	52*	41*
CC(C)(C)C(=O)NC(=S)NNC(=O)c1sc2ccccc2c1Cl	89*	.	100*	43	74*	52*	37*
CN1C(=O)C2(c3ccccc31)c1c(oc3ccccc3c1=O)C(=O)N2CCO (stereo unspecified)	15	-9	-4	-1	14	.	.
C/C(=N\NC(=O)Cc1ccccc1)c1ccc(Br)s1	1	-8	-5	-14	15	.	.
CCCN(C(=O)CCl)C1=CCCCC1	-44	-11	1	26	85*	27	.
O=S(=O)(Nc1ccc(O)c(Sc2nc3ccccc3s2)c1)c1ccc(F)cc1	36	-2	6	8	13	.	.
Cn1nc(C(=O)OCC(=O)Nc2cc(Cl)ccc2C#N)c2ccccc2c1=O	.	.	.	.	-5	.	.
CCOC(=O)c1c(C)[nH]c(C)c1S(=O)(=O)NCCN1CCN(c2cc(Cl)ccc2C)CC1	23	5	12	35	59*	8	.
CC(C)(C)c1nc2ccccc2c2nnc(SCC(=O)Nc3nccs3)n12	33	.	-2	-12	68*	60*	50*
SMILES	aSyn UTR inh	CSC inhib	SKKanGAS inh	T cruzi repl	Mdm2 MdmX PPI	Mdm2 MdmX conf	FLuc counter
O=Cc1ccc(C(=O)OCC(=O)NCc2ccco2)cc1	.	-6	.	.	6	.	.
COc1ccccc1-c1cc(C(F)(F)F)nc(S(=O)(=O)CCCC(=O)NC(C)C)n1	-46	29	7	-42	100*	97*	31
CCC(C)Nc1ccc(NC(C)CC)cc1 (stereo unspecified)	.	82*	.	.	97*	68*	18
CC(C)(C)c1ccc(C(=O)Nc2ccc(C(=O)NCc3cccnc3)cc2)cc1	57	3	-6	17	-12	.	.
Cc1c(C(=O)O)sc2[nH]c(=O)n(Cc3ccccc3)c(=O)c12	7	-12	7	-7	14	.	.
COc1cc(C(=O)O/N=C(\N)c2ccccn2)cc(OC)c1OC	-34	1	-3	-13	67*	-2	.
O=C(Nc1ccc(NC(=S)NC(=O)c2ccco2)cc1)c1ccccc1	-21	-7	8	2	10	.	.
O=C(c1ccc(Cl)c(S(=O)(=O)N2CCOCC2)c1)N1CCc2ccccc2C1	.	-7	.	.	23	.	.
O=[N+]([O-])c1ccc2c(c1)C(O)n1nc(-c3ccc(Cl)cc3Cl)nc1S2 (stereo unspecified)	-18	-9	6	-20	50	54*	102*
Cc1ccc2nccc(C(=O)N3CCCC(Nc4ccc(F)cc4)C3)c2c1 (stereo unspecified)	10	9	0	15	-7	.	.
Cc1ccc(OCCCCCCN2CCNCC2)c(Br)c1	11	42	6	33	22	.	.
COCCN(C(=O)C1=COCCO1)c1c(N)n(CC(C)C)c(=O)[nH]c1=O	.	.	.	.	31	.	.
COc1ccc(OC)c(Nc2ncnc3ccc(Br)cc23)c1	18	5	-12	5	51*	35	.
Cc1cccc(-n2ncc3c(N(C)C4CCCCC4)ncnc32)c1	66*	55	0	27	90*	87*	84*
Cc1ccc(NC(=O)c2cccc(C(=O)Nc3ccc(C)c(C)c3)n2)cc1C	-10	3	6	3	13	.	.
CC(C)CNC(=O)CSc1ccc(S(=O)(=O)N2CCN(C)CC2)cn1	.	-11	.	.	17	.	.
COc1ccc(NC(=O)c2sc3ncnc(N4CCN(c5ccccn5)CC4)c3c2C)cc1Cl	16	11	38	35	57*	-5	.
Cc1cc(C)c2nc(Nc3nc(-c4ccccc4)cc(=O)[nH]3)nc(C)c2c1	-5	6	9	25	71*	23	.
N#Cc1c(N)nc(Sc2ccc(Cl)cc2)c(C#N)c1-c1ccccc1Cl	-20	59	75*	47	80*	48*	51*
Cc1ccc2cc3cc(C(=O)NCc4ccc5c(c4)OCO5)oc3nc2c1	-41	.	4	-6	68*	28	.

Screens (PubChem BioAssay)
